Source: PubChem
Only some compounds are listed: those with a hit (about 3.5% of all), similar ones and a draw of the others.
PREPL inhibitor: inhibits the human prolyl oligopeptidase-like enzyme; Q4J6C6; recombinant PREPL, fluorescence polarization activity-based probe; actives 0.68% (n = 320,000); inhibition, % at 5.96 µM; AID 2751; in the data active = inhibition above about 43%
PAFAH2 inh: inhibitors of human PAFAH2 | inhibition, % at 3.39 µM | actives 0.99% (n = 340,000) | recombinant PAFAH2, FP-rhodamine activity probe, fluorescence polarization;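 active = inhibition above the mean over all tested compounds plus 3 SD, cut at about 30% in these data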;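 note: inhibitors block probe labeling of enzyme so polarization drops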
pPAFAH inh: pPAFAH (human) enzyme inhibition; Q13093; recombinant pPAFAH, FP-rhodamine probe fluorescence polarization; inhibition, % at 3.39 µM; actives 1.5% (n = 330,000); AID 463082;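 active = inhibition above the mean inhibition across the screen plus 3 SD, cut at about 25% in these data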;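 note: inhibitors block binding of the rhodamine activity-based probe so polarization drops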
PAFAH1B3 FP inh: blocks human PAF acetylhydrolase 1B catalytic subunit 3 | recombinant PAFAH1B3, FP-rhodamine probe, fluorescence polarization | inhibition, % at 3.39 µM | actives 0.28% (n = 340,000) | AID 492972;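 active = inhibition above the screen-wide average of all tested compounds plus 3 SD, cut at about 25% in these data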
Target sequence (Q15102 whole entry, looked up): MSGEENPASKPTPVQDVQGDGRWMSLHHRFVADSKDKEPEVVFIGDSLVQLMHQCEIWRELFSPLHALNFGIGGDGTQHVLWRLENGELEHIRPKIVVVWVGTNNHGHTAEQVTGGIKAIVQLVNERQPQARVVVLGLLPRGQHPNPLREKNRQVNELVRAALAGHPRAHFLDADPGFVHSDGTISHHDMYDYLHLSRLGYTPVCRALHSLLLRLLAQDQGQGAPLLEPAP
Apaf-1 inh: human Apaf-1 inhibition; reconstituted apoptosome caspase-3 activity, DEVD-Rh110 fluorescence; inhibition, % at 20 µM; O14727; actives 0.71% (n = 330,000); active = inhibition of at least 40% at 20 µM
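Material: reconstituted apoptosome with Apaf-1, cytochrome c, caspase-9, procaspase-3, dATP. Technique: Rh110 fluorescence intensity. Buffer or medium: pH 7.5 Hepes buffer with CHAPS, BSA, DTT. Times: 30 min plus 50 min, RT.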
PAFAH1B2 FP inh: inhibitors of human PAFAH1B2; inhibition, % at 3.39 µM; recombinant PAFAH1B2, FP-rhodamine activity probe, fluorescence polarization; AID 492953; actives 1.2% (n = 340,000);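 active = inhibition above the mean of all tested compounds plus 3 SD, cut at about 24% in these data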
Target sequence (P68402 whole entry, looked up): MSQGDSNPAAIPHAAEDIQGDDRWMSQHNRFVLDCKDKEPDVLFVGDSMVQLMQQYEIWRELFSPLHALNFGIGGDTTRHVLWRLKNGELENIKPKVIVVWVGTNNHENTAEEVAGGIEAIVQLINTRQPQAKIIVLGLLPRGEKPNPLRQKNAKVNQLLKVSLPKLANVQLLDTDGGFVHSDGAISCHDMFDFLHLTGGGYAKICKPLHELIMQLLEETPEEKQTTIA
pPAFAH confirm: pPAFAH (human) inhibition, confirmed; recombinant pPAFAH, FP-Rh probe fluorescence polarization; shares compounds with pPAFAH inh; actives 72% (n = 2,300); inhibition, % at 3.39 µM;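 active = mean inhibition of the triplicate above the hit cutoff set for the earlier primary screen, cut at about 25% in these data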
Hits are given with their value; n = inactive; x = no result given.

SMILES | PREPL inhibitor | PAFAH2 inh | pPAFAH inh | PAFAH1B3 FP inh | Apaf-1 inh | PAFAH1B2 FP inh | pPAFAH confirm
CCCCn1c(N)c(N(CCOC)C(=O)CSc2ccc([N+](=O)[O-])cc2)c(=O)[nH]c1=O | n | n | n | n | n | n | x
Cc1cnc(C(=O)OCC(=O)Nc2ccc(C)c(S(=O)(=O)N(C)C)c2)cn1 | n | n | n | n | n | n | x
CN(CC(=O)Nc1c(Cl)cccc1Cl)C(=O)c1sccc1-c1ccccc1 | n | n | n | n | n | n | x
CCOc1ccc(NC2=NCC(=O)N2CCc2ccccc2)cc1 | n | n | n | n | n | n | x
COC(=O)C1CCC(C)(C(=O)Nc2ccccc2)C1(C)C (centres undefined) | n | n | n | n | n | n | x
COC(=O)C1CCN(C(=O)c2cc(-c3ccco3)nc3ccccc23)CC1 | n | n | 45.1 | n | n | n | n
COc1ccccc1/C=C1\SC(=S)N(CCC(=O)NNC(=O)c2ccccc2O)C1=O | n | n | 35 | n | n | n | 66
CN1CCN(C(=O)Nc2cccc3ccccc23)CC1 | n | n | n | n | n | n | x
Cc1ccc(NC(=O)N/C=C/c2ccccc2)cc1 | n | n | 39 | n | n | n | n
C[C@@H]1CN([C@@H](C)CO)C(=O)Cc2cc(NC(=O)Nc3cccc4ccccc34)ccc2O[C@@H]1CN(C)Cc1ccc(C(F)(F)F)cc1 | n | n | n | n | n | n | x
NC1=NC(c2cccc(Cl)c2)N(CCc2ccc(F)cc2)C(N)=N1 (centres undefined) | n | n | n | n | n | n | x
CCOc1ccc(N2CC(C(=O)Nc3ccc(F)cc3F)CC2=O)cc1 (centres undefined) | n | n | 36.9 | n | n | n | n
CC(NC(=O)c1ccc(F)cc1F)C1CC2CCC1C2 (centres undefined) | n | n | n | n | n | n | x
CN(C)C(CNC(=O)c1cc(-c2ccco2)nc2ccccc12)c1ccccc1 (centres undefined) | n | n | 61.1 | n | n | n | n
N#Cc1c(-c2cccc(Br)c2)cc(-c2ccco2)[nH]c1=O | n | n | 45 | n | n | n | 32
C/C(=N\NC(=O)c1cc2ccccc2cc1O)c1cccs1 | n | n | 51.6 | n | n | n | n
COc1ccc(OCc2cc(C(=O)NCC(C)(C)N3CCOCC3)no2)c(Cl)c1 | n | n | n | n | n | n | x
CC[C@]12c3[nH]c4cc(CCC(=O)N(C)C)ccc4c3CCN1C(=O)[C@@H](CC(=O)NCCN1CCOCC1)C[C@@H]2C(=O)N1CCN(C(=O)c2ccco2)CC1 | x | n | n | n | n | n | x
COc1ccc2c(ccc[n+]2CC(=O)c2ccccc2)c1 | x | n | x | n | n | n | x
O=[N+]([O-])c1cccc(NC(=S)Nc2nc(-c3ccccc3Cl)cs2)c1 | n | n | 38.5 | n | n | n | n
O=C(NCCN1CCOCC1)c1cccc(S(=O)(=O)Nc2cc(Cl)ccc2Cl)c1 | x | n | x | n | n | n | x
CCCCc1ccc(NC(=O)CSCc2cc(=O)[nH][nH]2)cc1 | n | n | 36.3 | n | n | n | n
N#CCCN(C(=O)COC(=O)c1ccc(S(=O)(=O)N2CCCC2)cc1)c1cccc(Cl)c1 | n | n | n | n | n | n | x
Cn1cccc1/C=N/NC(=O)c1cc2ccccc2cc1O | n | n | 51 | n | n | n | n
C/C(=N\NC(=O)c1cc2ccccc2cc1O)c1ccc(C)o1 | n | n | 41.4 | n | n | n | n
SMILES | PREPL inhibitor | PAFAH2 inh | pPAFAH inh | PAFAH1B3 FP inh | Apaf-1 inh | PAFAH1B2 FP inh | pPAFAH confirm
CC(C)(C)OC(=O)N1CCN(c2ccc(NC(=O)c3ccco3)cc2)CC1 | x | n | x | n | n | n | x
O=C(CNC(c1ccccc1)c1ccccc1)Nc1ccccc1F | n | n | 47.1 | n | n | n | n
O=C(O)c1cccc(N2C(=O)c3cc([N+](=O)[O-])cc4cc([N+](=O)[O-])cc(c34)C2=O)c1 | n | n | 45 | 34 | n | n | n
O=[N+]([O-])c1ccc(N2CCN(c3ccc([N+](=O)[O-])cc3CO)CC2)c(CO)c1 | n | n | n | n | n | n | x
Cc1nc(-c2ccc(C(=O)Nc3cc(S(N)(=O)=O)ccc3C)cc2)cs1 | n | n | n | n | n | n | x
O=C(CNC(c1ccccc1)c1ccccc1)Nc1ccccc1-c1ccccc1 | n | n | n | n | n | n | x
Cc1cnc(C(=O)Nc2ccccc2C(=O)N2CCOCC2)cn1 | n | n | 37 | n | n | n | n
CC(=O)N1CCC(=NNC(=O)c2cc3ccccc3cc2O)CC1 | n | n | 43.6 | n | n | n | n
O=C1/C(=C/C=C/c2ccco2)SC(=S)N1c1ccc(O)cc1 | n | n | 83 | n | n | n | 41
O=C(CCCN1C(=O)/C(=C/c2ccco2)SC1=S)Nc1cccc(C(=O)O)c1 | n | n | 50 | n | n | n | n
Cc1ccccc1CN(C)C(=O)COC(=O)CSc1ccc([N+](=O)[O-])cc1 | n | n | n | n | n | n | x
COCc1cc(=O)n2[nH]c(-c3ccsc3-n3c(C)ccc3C)cc2n1 | n | 54.4 | 46.4 | n | n | n | n
COc1ccc2nc(/C=N/NC(=O)CCNC(=O)OC(C)(C)C)ccc2c1 | n | n | n | n | n | n | x
O=C(CCCN1C(=O)/C(=C\c2ccco2)SC1=S)Nc1ccc(O)cc1C(=O)O | n | 39 | 68 | n | n | n | n
ON(Cc1c(F)cccc1Cl)Cc1c(F)cccc1Cl | n | n | n | n | n | n | x
O=C1NC(=S)S/C1=C\c1ccc(SCc2ccco2)o1 | n | n | 68.7 | n | x | n | 55.0
Cc1ccc(/C=C2\SC(=S)N(/N=C/c3cc([N+](=O)[O-])ccc3O)C2=O)o1 | n | 74 | 63 | 46 | n | 26 | 56
Cc1ccc(C(C(=O)NC2CCCC2)N(Cc2ccc3c(c2)OCO3)C(=O)c2snc(C(N)=O)c2N)cc1 (centres undefined) | n | n | n | n | n | n | x
CCOc1ccc(NC(=O)CC2Nc3ccccc3NC2=O)cc1 (centres undefined) | n | n | n | n | n | n | x
CN(CC(=O)Nc1ccccc1C(F)(F)F)CC(=O)N1CCCCCC1 | n | n | n | n | n | n | x
CN1CCN(C(=O)c2cc3sc4ccccc4c3s2)CC1 | n | x | 52 | x | n | x | n
CCOc1ccc(NC(=S)Nc2ccc(OCC)cc2)cc1 | n | n | n | n | n | n | x
O=C(O)COc1ccccc1/C=N/NC(=O)c1cc2ccccc2cc1O | n | n | 43 | n | n | n | n
CCN(CC)C(=O)C1c2ccccc2Oc2ccccc21 | 54 | n | 39 | n | n | n | n
CCCC1=NN2C(=N)/C(=C\c3ccc(SCc4ccco4)o3)C(=O)N=C2S1 | n | n | 59.6 | n | n | n | 60.6
O=C(N/N=C/c1cccc(F)c1)c1cc(-c2ccco2)nc2ccccc12 | n | n | 39.3 | n | n | n | n
N#CCC(=O)Nc1ccc(C(=O)OCC(=O)Nc2ccccc2Sc2ccccc2)cc1 | n | x | 71.2 | x | n | x | n
CCOC(=O)C1(CCOc2ccccc2)CCN(Cc2ccc(-n3cccn3)cc2)CC1 | n | n | n | n | n | n | x
